Source: ChEMBL document CHEMBL3407390, “α2-adrenoceptor antagonists: synthesis, pharmacological evaluation, and molecular modeling investigation of pyridinoguanidine, pyridino-2-aminoimidazoline and their derivatives” (J Med Chem, 2015)

Tests used:
[1] = target: T1, Adrenergic receptor alpha-2 (Homo sapiens, UniProt P08913+P18825+P18089); assay: Displacement of [3H]-RX-821002 from human alpha-2 adrenergic receptor in brain prefrontal cortex membrane by liquid scintillation spectrometry; assay type: cell membranes
T1 sequence (P08913 whole entry): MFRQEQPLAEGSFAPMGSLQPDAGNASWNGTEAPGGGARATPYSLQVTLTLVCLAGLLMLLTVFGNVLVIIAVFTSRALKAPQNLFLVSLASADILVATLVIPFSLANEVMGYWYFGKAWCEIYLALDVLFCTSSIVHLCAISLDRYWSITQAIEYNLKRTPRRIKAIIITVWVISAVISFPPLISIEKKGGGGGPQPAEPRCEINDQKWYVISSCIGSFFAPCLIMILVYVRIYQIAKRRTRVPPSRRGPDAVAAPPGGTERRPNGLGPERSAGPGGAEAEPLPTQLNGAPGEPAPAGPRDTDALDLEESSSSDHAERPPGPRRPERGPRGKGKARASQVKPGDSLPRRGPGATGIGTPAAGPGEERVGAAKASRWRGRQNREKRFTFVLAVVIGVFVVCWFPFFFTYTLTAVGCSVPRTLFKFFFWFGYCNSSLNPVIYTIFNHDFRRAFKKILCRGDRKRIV
T1 sequence (P18825 whole entry): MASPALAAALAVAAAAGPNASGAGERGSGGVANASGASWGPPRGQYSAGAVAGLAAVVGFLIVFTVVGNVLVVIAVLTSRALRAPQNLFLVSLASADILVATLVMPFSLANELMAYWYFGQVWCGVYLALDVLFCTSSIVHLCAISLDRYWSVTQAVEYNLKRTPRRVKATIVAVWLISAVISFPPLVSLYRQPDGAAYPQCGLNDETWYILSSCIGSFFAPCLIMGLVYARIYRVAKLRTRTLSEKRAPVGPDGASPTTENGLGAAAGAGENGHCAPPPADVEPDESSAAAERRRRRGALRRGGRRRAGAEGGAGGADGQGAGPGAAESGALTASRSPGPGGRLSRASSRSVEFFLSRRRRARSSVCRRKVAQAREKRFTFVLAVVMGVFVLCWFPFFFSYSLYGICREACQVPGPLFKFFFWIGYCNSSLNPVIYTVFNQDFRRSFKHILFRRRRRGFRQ
T1 sequence (P18089 whole entry): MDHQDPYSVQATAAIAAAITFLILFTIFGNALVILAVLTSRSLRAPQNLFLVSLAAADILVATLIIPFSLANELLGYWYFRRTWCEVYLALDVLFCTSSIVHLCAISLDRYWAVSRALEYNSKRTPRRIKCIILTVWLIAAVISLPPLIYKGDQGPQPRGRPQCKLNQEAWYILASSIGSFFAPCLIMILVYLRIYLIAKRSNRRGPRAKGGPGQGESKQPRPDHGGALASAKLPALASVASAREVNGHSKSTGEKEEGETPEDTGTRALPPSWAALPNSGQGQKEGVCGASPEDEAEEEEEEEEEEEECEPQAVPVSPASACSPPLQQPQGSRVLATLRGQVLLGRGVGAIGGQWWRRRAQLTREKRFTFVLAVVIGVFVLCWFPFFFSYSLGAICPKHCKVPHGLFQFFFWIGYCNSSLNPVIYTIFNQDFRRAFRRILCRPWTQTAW
Summary of the method: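 Human prefrontal cortex brain membranes incubated with [3H]RX821002 (2 nM) in 50 mM Tris-HCl, pH 7.5, for 30 min at 25 °C, with competitor at 10 concentrations (10⁻¹²–10⁻³ M). Bound and free ligand separated by rapid vacuum filtration through GF/C filters, then scintillation counting. Adrenaline (10⁻⁵ M) defined nonspecific binding. Ki from one-site nonlinear regression, expressed as pKi.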

[2] = target: T1, Adrenergic receptor alpha-2; assay: Antagonist activity at human alpha-2 adrenergic receptor in brain prefrontal cortex membrane assessed as inhibition of UK14304-induced [35S]-GTPgammaS binding by liquid scintillation spectrometry; assay type: functional, cell membranes
Summary of the method: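 Human prefrontal cortex membranes (40 μg protein) incubated 120 min at 30 °C with shaking in 50 mM Tris-HCl pH 7.4 with 1 mM EGTA, 3 mM MgCl2, 100 mM NaCl, GDP and 0.5 nM [35S]GTPγS. Compounds at 10 concentrations (10⁻¹²–10⁻³ M) were tested against agonist UK14304. Filtration through GF/C filters, then scintillation counting. Nonspecific binding defined with 10 μM unlabeled GTPγS; nonlinear curve analysis.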

Rattus norvegicus [3] = assay: Induction of noradrenaline release from Sprague-Dawley rat in prefrontal cortex at 1 to 100 uM local administration measured for every 70 mins by microdialysis; assay type: functional
Summary of the method: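 Male Sprague-Dawley rats (250–300 g), probe placed in PFC under 1.5% isoflurane; tested 18–24 h later. Probe perfused with aCSF (pH 7.4) at 1 μL/min. Compounds dissolved in aCSF were given by reverse dialysis at 1, 10, then 100 μM, each for 70 min. Dialysates collected every 35 min; NA measured by HPLC with amperometric detection. Values are % of mean basal (first 3–4 samples); three animals/group.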

Rattus norvegicus [4] = assay: Induction of noradrenaline release from Sprague-Dawley rat in prefrontal cortex at 10 mg/kg, ip […] by microdialysis; assay type: functional; conditions: route intraperitoneal

Row | SMILES | pKi [1] | further results
1 | Cl.N=C(N)Nc1cccnc1 | 3.79 | 
2 | Cl.N=C(N)Nc1ccc(Cl)nc1 | 5.18 | 
3 | Cc1ccc(NC(=N)N)cn1.Cl | 4.97 | 
4 | Cl.N=C(N)Nc1cnc2c(c1)CCCC2 | 5.57 | 
5 | Cl.c1ccc(NC2=NCCN2)nc1 | 6.44 | 
6 | Cl.Clc1ccc(NC2=NCCN2)nc1 | 6.25 | 
7 | Cc1ccc(NC2=NCCN2)nc1.Cl | 6.41 | 
8 | Cl.c1cc2c(nc1NC1=NCCN1)CCCC2 | 6.27 | EC50 [2]: 3.57 µM
9 | CCNc1ccc(NC2=NCCN2)nc1.Cl | 5.65 | 
10 | Cl.c1cncc(NC2=NCCN2)c1 | 5.28 | 
11 | Cl.c1nc2c(cc1NC1=NCCN1)CCCC2 | 7.02 | EC50 [2]: 4.23 µM; Emax (Rattus norvegicus [3]): 148%; Activity (Rattus norvegicus [4]): 138%
12 | CCNc1ccc(NC2=NCCN2)cn1.Cl | 7.13 | EC50 [2]: 6.71 µM; Emax (Rattus norvegicus [3]): 429%; Activity (Rattus norvegicus [4]): 186%
13 | Cc1ccc(NC(=N)NCCO)nc1.Cl | 5.21 | 
14 | CCCNC(=N)Nc1ccc(Cl)cn1.Cl | 5.71 | 
15 | CCCNC(=N)Nc1ccc(C)cn1.Cl | 6.74 | 
16 | Cl.OCCNC1=NCc2cccnc2N1 | 4.49 | 
17 | Cl.c1coc(CNC2=NCc3cccnc3N2)c1 | 4.5 | 
18 | Cl.c1cnc2c(c1)CN=C(NCc1ccc3c(c1)OCO3)N2 | 5.3 | 

The next lines start with results.

Row | pKi [1] | SMILES | further results
19 | 6.19 | Cl.N=C(N)Nc1ccccn1 | 
20 | 5.62 | Cl.N=C(N)Nc1ccc(Br)cn1 | 
21 | 5.7 | Cl.N=C(N)Nc1ccc(Cl)cn1 | 
22 | 6.03 | Cc1ccc(NC(=N)N)nc1.Cl | 
23 | 6.78 | Cl.N=C(N)Nc1ccc2c(n1)CCCC2 | EC50 [2]: 2.71 µM
24 | 4.12 | CCNc1ccc(NC(=N)N)nc1.Cl | 
25 | 6.35 | CCNc1ccc(NC(=N)N)cn1.Cl | 
26 | 5 | Cl.N=C(N)Nc1ccc([N+](=O)[O-])cn1 | 
27 | 5 | Cl.N=C(N)Nc1ccc(N)cn1 | 
28 | 6.21 | Cl.N=C(Nc1ccccc1)Nc1ccccn1 | 
29 | 6.02 | Cc1ccc(NC(=N)Nc2ccccc2)nc1.Cl | 
30 | 6.75 | Cl.N=C(Nc1ccccc1)Nc1ccc2c(n1)CCCC2 | 
31 | 5.38 | Cl.N=C(NCCO)Nc1ccccn1 | 
32 | 5.83 | Cl.N=C(NCCO)Nc1ccc2c(n1)CCCC2 | 
33 | 6.32 | Cl.N=C(NCc1ccco1)Nc1ccccn1 | 
34 | 6.28 | Cc1ccc(NC(=N)NCc2ccco2)nc1.Cl | 
35 | 6.67 | Cl.N=C(NCc1ccco1)Nc1ccc2c(n1)CCCC2 | EC50 [2]: 37.01 µM
36 | 4.4 | Cl.c1ccc(NC2=NCc3ccccc3N2)cc1 | 
37 | 6.26 | Cl.OCCNC1=NCc2ccccc2N1 | EC50 [2]: 60.34 µM
38 | 5.35 | Cl.c1coc(CNC2=NCc3ccccc3N2)c1 | 
39 | 4.33 | CCCNC1=NCc2ccccc2N1.Cl | 
